One block for each compound: values may come before it. Starred links: 1 amine or outer side, 2 acyl side, 3 side chain; linkers in the order of their positions; H or OH if unused. Residues, ends and D or L forms follow the SMILES beside them. *: point of attachment. isoSer(2S) = O=C([C@@H](O)CN[*:1])[*:2]; NHCH2(2-pyridyl) = c1ccc(CN*)nc1; OBn = c1ccc(CO*)cc1
Key:
[1] = target: T1, Myosin light chain kinase, smooth muscle (Gallus gallus, UniProt P11799); assay: Inhibition of calmodulin-independent form of MLCK(myosin light chain kinase) from chicken gizzard
Outline: (§1)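 Chicken gizzard MLCK made calmodulin-independent by limited trypsin digestion. It was started with ATP and stopped with HCl. Phosphate in substrate was counted on phosphocellulose filters. IC50 was read graphically from duplicates at four concentrations and reported as the mean, or as % inhibition at one concentration.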

[2] = target: T1, Myosin light chain kinase, smooth muscle; assay: Inhibition of native form of MLCK myosin light chain kinase from chicken gizzard
Outline: (§2)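 Native calmodulin-dependent gizzard MLCK, over 95% homogeneous, with 200 nM calmodulin, 1 mM EGTA and about 200 μM excess free Ca2+. Started with ATP and stopped with HCl; phosphocellulose filter counting. Graphical IC50 from duplicates at four concentrations, or % inhibition at a single concentration.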

[3] = target: Myosin light chain kinase, smooth muscle (Gallus gallus) (UniProt P11799); settings: 1000 uM
[4] = target: Myosin light chain kinase, smooth muscle (Gallus gallus) (UniProt P11799); assay: Inhibition of calmodulin-independent form of Myosin light chain kinase from chicken gizzard at 100 uM; settings: 300 uM, in the assay text read “at 300 uM” for “at 100 uM”; outline: as §1
[5] = target: Myosin light chain kinase, smooth muscle (Gallus gallus) (UniProt P11799); assay: Inhibition of calmodulin-independent form of Myosin light chain kinase from chicken gizzard at 300 uM; outline: as §1
[6] = target: Myosin light chain kinase, smooth muscle (Gallus gallus) (UniProt P11799); assay: Inhibition of native form of myosin light chain kinase from chicken gizzard at 1000 uM; outline: as §2
[7] = target: T1, Myosin light chain kinase, smooth muscle; assay: Inhibition of native form of myosin light chain kinase from chicken gizzard; outline: as §2
[8] = target: Myosin light chain kinase, smooth muscle (Gallus gallus) (UniProt P11799); assay: Inhibition of native form of myosin light chain kinase at from chicken gizzard 100 uM; outline: as §2
[9] = target: Myosin light chain kinase, smooth muscle (Gallus gallus) (UniProt P11799); assay: Rate of phosphate incorporation by myosin light chain kinase at 50 uM
[10] = target: Myosin light chain kinase, smooth muscle (Gallus gallus) (UniProt P11799); assay: Inhibition of native form of myosin light chain kinase from chicken gizzard 1000 uM; outline: as §2

T1 sequence (P11799 whole entry): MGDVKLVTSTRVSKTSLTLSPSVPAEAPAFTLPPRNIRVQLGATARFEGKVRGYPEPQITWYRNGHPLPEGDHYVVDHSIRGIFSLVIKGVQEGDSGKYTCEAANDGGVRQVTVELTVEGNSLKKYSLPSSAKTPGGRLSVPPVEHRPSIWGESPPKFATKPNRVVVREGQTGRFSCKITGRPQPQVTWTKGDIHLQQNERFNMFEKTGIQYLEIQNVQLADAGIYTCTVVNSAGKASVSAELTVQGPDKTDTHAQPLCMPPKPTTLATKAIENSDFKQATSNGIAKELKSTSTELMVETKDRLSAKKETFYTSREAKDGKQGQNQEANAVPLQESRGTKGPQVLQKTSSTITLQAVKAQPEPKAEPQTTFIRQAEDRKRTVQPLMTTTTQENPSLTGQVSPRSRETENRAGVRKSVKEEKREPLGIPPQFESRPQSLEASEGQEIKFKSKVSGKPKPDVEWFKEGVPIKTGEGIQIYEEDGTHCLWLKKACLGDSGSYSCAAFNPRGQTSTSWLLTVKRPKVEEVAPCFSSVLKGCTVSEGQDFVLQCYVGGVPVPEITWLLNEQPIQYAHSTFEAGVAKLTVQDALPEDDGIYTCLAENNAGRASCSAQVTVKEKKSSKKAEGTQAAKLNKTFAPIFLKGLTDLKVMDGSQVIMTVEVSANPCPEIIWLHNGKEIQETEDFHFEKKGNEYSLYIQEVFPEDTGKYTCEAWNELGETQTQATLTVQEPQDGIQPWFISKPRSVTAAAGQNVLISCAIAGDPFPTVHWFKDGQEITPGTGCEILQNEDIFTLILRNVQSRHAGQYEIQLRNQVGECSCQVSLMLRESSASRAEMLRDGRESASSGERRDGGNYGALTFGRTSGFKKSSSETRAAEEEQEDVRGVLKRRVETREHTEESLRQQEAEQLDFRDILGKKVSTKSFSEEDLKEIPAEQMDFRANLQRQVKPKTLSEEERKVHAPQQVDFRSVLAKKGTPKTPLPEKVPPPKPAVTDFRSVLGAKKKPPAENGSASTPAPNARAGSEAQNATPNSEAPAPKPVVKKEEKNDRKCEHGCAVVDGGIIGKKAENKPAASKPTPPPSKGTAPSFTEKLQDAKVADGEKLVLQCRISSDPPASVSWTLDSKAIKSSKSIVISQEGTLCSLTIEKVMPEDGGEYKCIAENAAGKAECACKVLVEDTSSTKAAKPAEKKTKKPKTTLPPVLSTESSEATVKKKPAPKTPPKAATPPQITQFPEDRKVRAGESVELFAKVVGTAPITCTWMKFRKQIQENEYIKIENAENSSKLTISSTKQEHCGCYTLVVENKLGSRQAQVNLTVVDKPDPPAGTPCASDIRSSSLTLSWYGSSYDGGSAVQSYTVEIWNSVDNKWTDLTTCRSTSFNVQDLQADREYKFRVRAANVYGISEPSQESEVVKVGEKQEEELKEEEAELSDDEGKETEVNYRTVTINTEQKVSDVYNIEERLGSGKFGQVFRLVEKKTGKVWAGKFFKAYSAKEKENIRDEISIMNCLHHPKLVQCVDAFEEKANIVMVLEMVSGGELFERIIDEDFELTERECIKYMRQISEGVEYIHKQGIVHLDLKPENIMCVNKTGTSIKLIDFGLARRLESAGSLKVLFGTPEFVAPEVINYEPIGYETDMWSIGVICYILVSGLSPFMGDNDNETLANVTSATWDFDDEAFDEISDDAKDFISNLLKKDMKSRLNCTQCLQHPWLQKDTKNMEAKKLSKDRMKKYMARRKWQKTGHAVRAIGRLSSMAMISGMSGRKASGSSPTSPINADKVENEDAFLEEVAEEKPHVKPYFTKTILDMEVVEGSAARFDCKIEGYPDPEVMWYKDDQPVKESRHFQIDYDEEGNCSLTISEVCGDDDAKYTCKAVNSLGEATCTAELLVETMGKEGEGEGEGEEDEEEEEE
Sequence of Myosin light chain kinase, smooth muscle (Gallus gallus) (P11799 whole entry): as above

IC50 [1]: 21 µM
IC50 [2]: 28 µM
Rate [3]: 0.017 pM/min
Structure (SMILES): CC(C)[C@H](NC(=O)[C@H](CC(N)=O)NC(=O)[C@@H](N)CO)C(=O)N[C@@H](Cc1ccccc1)C(=O)N[C@@H](C)C(=O)OCc1ccccc1

inhibition [4]: 33%
Structure (SMILES): CC(C)[C@H](NC[C@H](CC(N)=O)NC(=O)[C@@H](N)CO)C(=O)N[C@@H](Cc1ccccc1)C(=O)N[C@@H](C)C(=O)OCc1ccccc1

inhibition [8]: 14%
Structure (SMILES): CC(C)[C@H](NC(=O)[C@H](CC(N)=O)NC(=O)[C@@H](O)CN)C(=O)N[C@@H](Cc1ccccc1)C(=O)N[C@@H](C)C(=O)OCc1ccccc1 ({isoSer(2S)}-NVFA-OBn)

inhibition [8]: 32%
Structure (SMILES): CC(C)[C@H](NC(=O)[C@H](CCC(N)=O)NC(=O)[C@@H](N)CO)C(=O)N[C@@H](Cc1ccccc1)C(=O)N[C@@H](C)C(=O)OCc1ccccc1 (H-SQVFA-OBn)

inhibition [8]: 37%
Structure (SMILES): CC(C)[C@H](NC(=O)[C@H](CC(N)=O)NC(=O)CN)C(=O)N[C@@H](Cc1ccccc1)C(=O)N[C@@H](C)C(=O)OCc1ccccc1 (H-GNVFA-OBn)

inhibition [8]: 0%
Structure (SMILES): CC(C)[C@H](NC(=O)[C@H](CC(=O)O)NC(=O)[C@@H](N)CO)C(=O)N[C@@H](Cc1ccccc1)C(=O)N[C@@H](C)C(=O)OCc1ccccc1 (H-SDVFA-OBn)

IC50 [7]: 800 µM
Structure (SMILES): CC(C)[C@H](NC(=O)[C@@H](N)CC(N)=O)C(=O)N[C@@H](Cc1ccccc1)C(=O)N[C@@H](C)C(=O)OCc1ccccc1 (H-NVFA-OBn)

More lines, now with the values behind:

Structure (SMILES): CC(C)[C@H](NC(=O)[C@H](CC(N)=O)NC[C@@H](N)CO)C(=O)N[C@@H](Cc1ccccc1)C(=O)N[C@@H](C)C(=O)NCc1ccccc1
inhibition [4]: 0%

Structure (SMILES): COC(=O)[C@H](C)NC(=O)[C@H](Cc1ccccc1)NC(=O)[C@@H](NC(=O)[C@H](CC(N)=O)NC(=O)[C@@H](N)CO)C(C)C (H-SNVFA-OMe)
inhibition [5]: 0%

Structure (SMILES): C[C@H](NC(=O)[C@H](Cc1ccccc1)NC(=O)CNC(=O)[C@H](CC(N)=O)NC(=O)[C@@H](N)CO)C(=O)OCc1ccccc1 (H-SNGFA-OBn)
inhibition [4]: 17%

Structure (SMILES): CC(C)[C@H](NC(=O)[C@H](CC(N)=O)NC(=O)[C@@H](N)CO)C(=O)N[C@@H](Cc1ccccc1)C(=O)N[C@@H](C)C(=O)NCc1ccccn1 (H-SNVFA-{NHCH2(2-pyridyl)})
inhibition [4]: 5%
inhibition [6]: 0%

Structure (SMILES): CC(C)[C@H](NC(=O)[C@H](CC(N)=O)NC(=O)[C@@H](N)CO)C(=O)N[C@@H](Cc1ccccc1)C(=O)N[C@@H](C)C(N)=O (H-SNVFA-NH2)
inhibition [5]: 0%

Structure (SMILES): C[C@H](NC(=O)[C@@H](N)Cc1ccccc1)C(=O)OCc1ccccc1
inhibition [6]: 0%

Structure (SMILES): CC(C)[C@H](N)C(=O)N[C@@H](Cc1ccccc1)C(=O)N[C@@H](C)C(=O)OCc1ccccc1 (H-Val-Phe-Ala-OBn)
IC50 [7]: 1000 µM

Structure (SMILES): CC(C)[C@H](NC(=O)[C@H](CC(N)=O)NC(=O)[C@H](CO)NC(=O)[C@@H](NC(=O)[C@H](C)NC(=O)[C@H](CCCN=C(N)N)NC(=O)[C@H](CCC(N)=O)NC(=O)[C@@H]1CCCN1C(=O)[C@H](CCCN=C(N)N)NC(=O)[C@H](CCCCN)NC(=O)[C@@H](N)CCCCN)[C@@H](C)O)C(=O)N[C@@H](Cc1ccccc1)C(=O)N[C@@H](CO)C(N)=O (H-KKRPQRATSNVFS-NH2)
Rate [9]: 45 pmol/min

Structure (SMILES): CC(C)[C@H](NC(=O)[C@@H](/C=C/[C@@H](N)CO)CC(N)=O)C(=O)N[C@@H](Cc1ccccc1)C(=O)N[C@@H](C)C(=O)NCc1ccccc1
inhibition [4]: 0%

Structure (SMILES): CC(C)[C@H](NC(=O)[C@H](Cc1c[nH]cn1)NC(=O)[C@@H](N)CO)C(=O)N[C@@H](Cc1ccccc1)C(=O)N[C@@H](C)C(=O)OCc1ccccc1 (H-SHVFA-OBn)
inhibition [8]: 0%

Structure (SMILES): CC(C)[C@H](NC(=O)[C@H](CC(N)=O)NC(=O)[C@@H](N)CO)C(=O)OCc1ccccc1 (H-Ser-Asn-Val-OBn)
inhibition [10]: 0%

Structure (SMILES): CC(C)[C@H](NC(=O)[C@H](CC(N)=O)NC(=O)[C@@H](N)CO)C(=O)N[C@@H](Cc1ccccc1)C(=O)N[C@@H](C)C(=O)O (H-SNVFA-OH)
inhibition [4]: 0%
